{
  "source": "PubChem BioAssay",
  "note": "The source made the active and inactive calls.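 Rule for the calls, unless noted: active = duplicate-averaged activation above buffer control mean plus 5 SD of those controls; inactive = the rest.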",
  "data": [
    {"tested_on": "not listed separately", "assay": "nonspecific flux increase, KCNQ1-free cells – parental CHO cells, counter-screen for KCNQ1 potentiator project (AID 493006)", "settings": "parental CHO-K1 cells, FluxOR thallium flux, at 10 µM; hits give high values", "in_short": "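Assay system: Untransfected host CHO-K1 cells with FluxOR thallium dye | Probe or stimulus: Potassium/thallium depolarization pulse | Schedule: Overnight 37 °C plating, 90 min RT dye, 20 min compound | Detection: Kinetic thallium-flux fluorescence | Read-out: Max-minus-min fluorescence over baseline, percent of buffer-to-R-L3 span | Benchmarks: Low control buffer, high control R-L3 activator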", "values": [
      {"smiles": "CC1(N2CCCCC2)CC2(O)C(=[N+]1[O-])CCC/C2=N\\O", "note": "(stereo not given)", "outcome": "inactive"},
      {"smiles": "Cc1ccccc1C([O-])=Nc1ccc[n+](-c2nc3ccccc3nc2NS(=O)(=O)c2ccccc2)c1", "outcome": "inactive"},
      {"smiles": "Cc1ccc(-c2csc(=S)[nH]2)cc1", "activation": "628% (active)"},
      {"smiles": "COc1ccc(S(=O)(=O)NCCCN2CCOCC2)cc1F", "outcome": "inactive"},
      {"smiles": "CCOc1ccccc1NC(=O)CCC(=O)Nc1ccccc1OCC", "outcome": "inactive"},
      {"smiles": "CCOc1ccccc1NC(=O)C(=O)CC(=O)c1cccc(OC)c1", "activation": "216% (active)"},
      {"smiles": "OC(CNC1CCCCC1)COCCOc1ccc(Br)cc1", "note": "(stereo not given)", "outcome": "inactive"},
      {"smiles": "Fc1ccc(-c2csc(=S)[nH]2)cc1", "activation": "416% (active)"},
      {"smiles": "Nc1nc(N)c(N=Nc2ccc(C(=O)O)cc2)c(N)n1", "outcome": "inactive"},
      {"smiles": "CC1CCN(C(=S)NC(=O)c2ccccc2)CC1", "outcome": "inactive"},
      {"smiles": "C#CC1(NC(=O)NCCCC)CCCCC1", "outcome": "inactive"},
      {"smiles": "CC(C)N(C(=O)CSc1ncnc2sc(-c3ccccc3)cc12)C(C)C", "outcome": "inactive"},
      {"smiles": "Cc1cc(Cl)ccc1OCc1n[nH]c(=S)n1C1CCCCC1", "activation": "190% (active)"},
      {"smiles": "Cn1c(=S)[nH]c2scc(-c3cccs3)c2c1=O", "activation": "524% (active)"},
      {"smiles": "COc1ccc(C(=O)NC(=S)N(Cc2ccccc2)Cc2ccccc2)cc1", "activation": "385% (active)"},
      {"smiles": "CCCCN1CNC(=S)N(c2ccccc2OCC)C1", "outcome": "inactive"},
      {"smiles": "O=C1c2cccc3cccc(c23)C(=O)C1(O)O", "outcome": "inactive"},
      {"smiles": "COc1cc2c3nnc(-c4ccccc4)c-3cn(Cc3ccc(F)cc3)c2cc1OC", "outcome": "inactive"},
      {"smiles": "Nc1ccccc1OCCOCCOc1ccccc1N", "outcome": "inactive"},
      {"smiles": "Oc1ccc(CN2CCCCC2)c2cccnc12", "activation": "170% (active)"},
      {"smiles": "Oc1c(Br)cc(Br)cc1C=NCc1ccccc1", "activation": "147% (active)"},
      {"smiles": "COC(=O)c1ccc(CSc2ncnc3sc(C)c(C)c23)o1", "activation": "155% (active)"},
      {"smiles": "O=C(c1cccc(-c2ccccc2F)c1)N1CC[C@@H](N2CCC(O)CC2)[C@H](O)C1", "outcome": "inactive"},
      {"smiles": "CCOc1ccc(S(=O)(=O)N2CCCC(C(=O)NCCN3CCOCC3)C2)cc1Cl", "note": "(stereo not given)", "activation": "260% (active)"},
      {"smiles": "Cc1ccc2nc(NC(=S)NC(=O)c3ccco3)sc2c1", "activation": "360% (active)"},
      {"smiles": "O=C(COc1ccccc1)N1CCN(S(=O)(=O)c2cccs2)CC1", "outcome": "inactive"},
      {"smiles": "COc1ccccc1-c1nc(C#N)c(N2CC(C)CC(C)C2)o1", "note": "(stereo not given)", "outcome": "inactive"},
      {"smiles": "O=C(NCc1ccccc1)/C(=C/c1ccccc1)NC(=O)c1ccco1", "outcome": "inactive"},
      {"smiles": "CCCCCCCCCCCCN1[C@@H](CC(=O)O)c2cc(F)ccc2S1(=O)=O", "activation": "230% (active)"},
      {"smiles": "CCC1(c2ccc(Cl)cc2)NC(=S)N(c2ccccc2)N1", "note": "(stereo not given)", "activation": "405% (active)"},
      {"smiles": "CC(=O)NC1=C(NC2CCS(=O)(=O)C2)C(=O)c2ccccc2C1=O", "note": "(stereo not given)", "outcome": "inactive"},
      {"smiles": "Cc1cccc(S(=O)(=O)Nc2cccc3c2C(=O)c2ccccc2-3)c1", "outcome": "inactive"},
      {"smiles": "O=C(CC(=O)c1ccccc1O)c1cccc(F)c1", "activation": "164% (active)"},
      {"smiles": "Fc1ccc(-n2nnc(-c3ccccc3)n2)cc1", "outcome": "inactive"},
      {"smiles": "CC(=O)c1c(NC(=O)c2ccccc2)[nH]c(-c2ccccc2)nc1=S", "activation": "230% (active)"},
      {"smiles": "C/C(=N\\NC(=O)c1cccc(Br)c1)c1ccccn1", "outcome": "inactive"},
      {"smiles": "CN(C)c1nc(=Nc2cccc(Cl)c2)ss1", "activation": "312% (active)"},
      {"smiles": "C/C(=N\\NC(=O)c1cc2ccccc2cc1O)c1ccccn1", "activation": "157% (active)"},
      {"smiles": "CCOc1ccccc1C1CC(=O)Nc2cc3c(cc21)OCCO3", "note": "(stereo not given)", "outcome": "inactive"},
      {"smiles": "COc1ccc(C)cc1NC(=O)C1C2C=CC(C2)C1C(=O)O", "note": "(stereo not given)", "outcome": "inactive"}
    ]},
    {"biological_target": "Potassium voltage-gated channel subfamily KQT member 1 (Homo sapiens) (UniProt P51787)", "sequence (P51787 whole entry, looked up)": "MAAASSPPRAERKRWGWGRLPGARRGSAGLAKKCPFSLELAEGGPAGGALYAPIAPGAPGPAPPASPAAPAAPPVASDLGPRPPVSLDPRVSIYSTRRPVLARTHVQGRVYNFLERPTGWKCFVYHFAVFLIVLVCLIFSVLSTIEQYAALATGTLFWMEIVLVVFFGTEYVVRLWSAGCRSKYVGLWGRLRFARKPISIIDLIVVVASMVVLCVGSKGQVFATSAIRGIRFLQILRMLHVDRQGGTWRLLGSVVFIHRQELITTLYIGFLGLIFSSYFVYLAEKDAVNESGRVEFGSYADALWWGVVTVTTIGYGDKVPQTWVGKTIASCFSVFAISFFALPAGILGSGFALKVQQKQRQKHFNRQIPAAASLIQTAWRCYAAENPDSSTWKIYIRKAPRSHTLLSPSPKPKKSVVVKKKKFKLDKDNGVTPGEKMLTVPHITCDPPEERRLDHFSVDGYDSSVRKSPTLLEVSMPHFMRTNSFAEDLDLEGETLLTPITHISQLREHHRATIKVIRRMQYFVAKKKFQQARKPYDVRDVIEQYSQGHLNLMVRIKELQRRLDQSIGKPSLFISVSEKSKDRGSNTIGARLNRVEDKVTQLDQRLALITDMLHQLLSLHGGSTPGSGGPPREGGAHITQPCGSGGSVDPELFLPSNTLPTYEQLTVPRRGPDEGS", "assay": "enhancement of KCNQ1 channel thallium flux – FluxOR thallium flux, CHO cells, duplicates, confirmation (AID 493007;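 active = potentiation averaged over duplicate wells exceeding buffer-only control mean by more than 3 SD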;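 for outcome: cells depolarized by a potassium plus thallium sulfate stimulus after compound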)", "settings": "KCNQ1 cell line, FluxOR thallium flux fluorescence, at 10 µM; hits give high values, % of reference activator effect, buffer zero", "in_short": "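Material: KCNQ1-expressing CHO cell line; Incubation: FluxOR dye loading 90 min, compound exposure 20 min, room temperature; Detection: FluxOR Tl+ flux fluorescence, 10 s baseline plus 110 s recording; Read-out: percent activation between buffer and R-L3 responses; Control set: buffer-only wells as 0% and R-L3 activator as 100%; Replication: duplicate wells per compound.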", "values": [
      {"smiles": "CC1(N2CCCCC2)CC2(O)C(=[N+]1[O-])CCC/C2=N\\O", "note": "(stereo not given)", "outcome": "inactive"},
      {"smiles": "Cc1ccccc1C([O-])=Nc1ccc[n+](-c2nc3ccccc3nc2NS(=O)(=O)c2ccccc2)c1", "outcome": "inactive"},
      {"smiles": "Cc1ccc(-c2csc(=S)[nH]2)cc1", "potentiation": "189% (active)"},
      {"smiles": "COc1ccc(S(=O)(=O)NCCCN2CCOCC2)cc1F", "outcome": "inactive"},
      {"smiles": "CCOc1ccccc1NC(=O)CCC(=O)Nc1ccccc1OCC", "outcome": "inactive"},
      {"smiles": "CCOc1ccccc1NC(=O)C(=O)CC(=O)c1cccc(OC)c1", "potentiation": "87% (active)"},
      {"smiles": "OC(CNC1CCCCC1)COCCOc1ccc(Br)cc1", "note": "(stereo not given)", "outcome": "inactive"},
      {"smiles": "Fc1ccc(-c2csc(=S)[nH]2)cc1", "potentiation": "120% (active)"},
      {"smiles": "Nc1nc(N)c(N=Nc2ccc(C(=O)O)cc2)c(N)n1", "outcome": "inactive"},
      {"smiles": "CC1CCN(C(=S)NC(=O)c2ccccc2)CC1", "outcome": "inactive"},
      {"smiles": "C#CC1(NC(=O)NCCCC)CCCCC1", "outcome": "inactive"},
      {"smiles": "CC(C)N(C(=O)CSc1ncnc2sc(-c3ccccc3)cc12)C(C)C", "outcome": "inactive"},
      {"smiles": "Cc1cc(Cl)ccc1OCc1n[nH]c(=S)n1C1CCCCC1", "potentiation": "129% (active)"},
      {"smiles": "Cn1c(=S)[nH]c2scc(-c3cccs3)c2c1=O", "potentiation": "218% (active)"},
      {"smiles": "COc1ccc(C(=O)NC(=S)N(Cc2ccccc2)Cc2ccccc2)cc1", "potentiation": "168% (active)"},
      {"smiles": "CCCCN1CNC(=S)N(c2ccccc2OCC)C1", "outcome": "inactive"},
      {"smiles": "O=C1c2cccc3cccc(c23)C(=O)C1(O)O", "outcome": "inactive"},
      {"smiles": "COc1cc2c3nnc(-c4ccccc4)c-3cn(Cc3ccc(F)cc3)c2cc1OC", "outcome": "inactive"},
      {"smiles": "Nc1ccccc1OCCOCCOc1ccccc1N", "outcome": "inactive"},
      {"smiles": "Oc1ccc(CN2CCCCC2)c2cccnc12", "potentiation": "47% (active)"},
      {"smiles": "Oc1c(Br)cc(Br)cc1C=NCc1ccccc1", "potentiation": "21.5% (active)"},
      {"smiles": "COC(=O)c1ccc(CSc2ncnc3sc(C)c(C)c23)o1", "potentiation": "24% (active)"},
      {"smiles": "O=C(c1cccc(-c2ccccc2F)c1)N1CC[C@@H](N2CCC(O)CC2)[C@H](O)C1", "outcome": "inactive"},
      {"smiles": "CCOc1ccc(S(=O)(=O)N2CCCC(C(=O)NCCN3CCOCC3)C2)cc1Cl", "note": "(stereo not given)", "potentiation": "108% (active)"},
      {"smiles": "Cc1ccc2nc(NC(=S)NC(=O)c3ccco3)sc2c1", "potentiation": "138% (active)"},
      {"smiles": "O=C(COc1ccccc1)N1CCN(S(=O)(=O)c2cccs2)CC1", "outcome": "inactive"},
      {"smiles": "COc1ccccc1-c1nc(C#N)c(N2CC(C)CC(C)C2)o1", "note": "(stereo not given)", "outcome": "inactive"},
      {"smiles": "O=C(NCc1ccccc1)/C(=C/c1ccccc1)NC(=O)c1ccco1", "outcome": "inactive"},
      {"smiles": "CCCCCCCCCCCCN1[C@@H](CC(=O)O)c2cc(F)ccc2S1(=O)=O", "potentiation": "76% (active)"},
      {"smiles": "CCC1(c2ccc(Cl)cc2)NC(=S)N(c2ccccc2)N1", "note": "(stereo not given)", "potentiation": "150% (active)"},
      {"smiles": "CC(=O)NC1=C(NC2CCS(=O)(=O)C2)C(=O)c2ccccc2C1=O", "note": "(stereo not given)", "outcome": "inactive"},
      {"smiles": "Cc1cccc(S(=O)(=O)Nc2cccc3c2C(=O)c2ccccc2-3)c1", "potentiation": "43.5% (active)"},
      {"smiles": "O=C(CC(=O)c1ccccc1O)c1cccc(F)c1", "potentiation": "50.5% (active)"},
      {"smiles": "Fc1ccc(-n2nnc(-c3ccccc3)n2)cc1", "outcome": "inactive"},
      {"smiles": "CC(=O)c1c(NC(=O)c2ccccc2)[nH]c(-c2ccccc2)nc1=S", "potentiation": "67% (active)"},
      {"smiles": "C/C(=N\\NC(=O)c1cccc(Br)c1)c1ccccn1", "outcome": "inactive"},
      {"smiles": "CN(C)c1nc(=Nc2cccc(Cl)c2)ss1", "potentiation": "119% (active)"},
      {"smiles": "C/C(=N\\NC(=O)c1cc2ccccc2cc1O)c1ccccn1", "potentiation": "38.5% (active)"},
      {"smiles": "CCOc1ccccc1C1CC(=O)Nc2cc3c(cc21)OCCO3", "note": "(stereo not given)", "outcome": "inactive"},
      {"smiles": "COc1ccc(C)cc1NC(=O)C1C2C=CC(C2)C1C(=O)O", "note": "(stereo not given)", "outcome": "inactive"}
    ]}
  ]
}
